The values that follow come from ChEMBL document CHEMBL1781954, “Synthesis and antitumor activity of novel pyrido[2,3-d][1,2,4]triazolo[4,3-a]pyrimidin-5-one derivatives” (Eur J Med Chem, 2011).

Structures are written as SMILES. Values after ≈ are worked out from the molar mass of the structure shown.

The subject of this experiment is MCF7. Description: Cytotoxicity against human MCF7 cells assessed as inhibition of cell viability after 48 hrs by Sulforhodamine B assay. Type of experiment: functional, cell-based. Particulars: MCF7, 48 h. In outline:
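MCF7 cells seeded at 10⁴ cells/well and left 24 h to attach. Compounds in DMSO diluted with saline were added at 0, 1, 2.5, 5 and 10 (triplicate wells per dose). After 48 h at 37 °C in 5% CO₂, cells were fixed with trichloroacetic acid and stained 30 min with 0.4% SRB in 1% acetic acid. Bound dye was recovered in Tris-EDTA and read on an ELISA reader. IC50 was taken from surviving fraction versus concentration curves.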

For orientation: IC50 means the concentration that gives 50% inhibition. `O=c1[nH]c(=S)[nH]c2nc(-c3ccccc3)cc(-c3ccc(Cl)cc3)c12`: the 50% inhibitory concentration (IC50) worked out at 5.11 µg/mL (≈ 14 µM). Next, `O=c1c2c(-c3ccc(Cl)cc3)cc(-c3ccccc3)nc2nc2[nH]ncn12`: 21.6 µg/mL (≈ 57.8 µM); `Cc1n[nH]c2nc3nc(-c4ccccc4)cc(-c4ccc(Cl)cc4)c3c(=O)n12`: over 50 µg/mL.

For `CCc1n[nH]c2nc3nc(-c4ccccc4)cc(-c4ccc(Cl)cc4)c3c(=O)n12`, the IC50 was 14 µg/mL (≈ 34.8 µM). For `O=c1[nH][nH]c2nc3nc(-c4ccccc4)cc(-c4ccc(Cl)cc4)c3c(=O)n12` the value was 24.3 µg/mL (≈ 62.3 µM). Next, `O=c1c2c(-c3ccc(Cl)cc3)cc(-c3ccccc3)nc2nc2[nH][nH]c(=S)n12`: 6.78 µg/mL (≈ 16.7 µM); `CSc1n[nH]c2nc3nc(-c4ccccc4)cc(-c4ccc(Cl)cc4)c3c(=O)n12`: 3.89 µg/mL (≈ 9.26 µM); `CCSc1n[nH]c2nc3nc(-c4ccccc4)cc(-c4ccc(Cl)cc4)c3c(=O)n12`: 5.2 µg/mL (≈ 12 µM).

On to `O=c1c2c(-c3ccc(Cl)cc3)cc(-c3ccccc3)nc2nc2[nH]nc(SCc3ccccc3)n12`, for which the IC50 stood at 12.6 µg/mL (≈ 25.4 µM).

In the case of `CCOC(=O)CSc1n[nH]c2nc3nc(-c4ccccc4)cc(-c4ccc(Cl)cc4)c3c(=O)n12`, the 50% inhibitory concentration (IC50) is 4.5 µg/mL (≈ 9.15 µM). For `O=c1c2c(-c3ccc(Cl)cc3)cc(-c3ccccc3)nc2nc2[nH]nc(-c3ccccc3)n12` the value was 9.22 µg/mL (≈ 20.5 µM); for `Cc1ccc(-c2n[nH]c3nc4nc(-c5ccccc5)cc(-c5ccc(Cl)cc5)c4c(=O)n23)cc1`, 9.07 µg/mL (≈ 19.6 µM); for `Nc1n[nH]c2nc3nc(-c4ccccc4)cc(-c4ccc(Cl)cc4)c3c(=O)n12`, 3.74 µg/mL (≈ 9.62 µM).

With `O=c1c2c(-c3ccc(Cl)cc3)cc(-c3ccccc3)nc2nc2[nH]nc(CCl)n12`, the half-inhibitory concentration (IC50) was 11.7 µg/mL (≈ 27.7 µM).
